Data on nine compounds can be found in ChEMBL document CHEMBL1150354, “'Hybrid' benzofuran-benzopyran congeners as rigid analogs of hallucinogenic phenethylamines” (Bioorg Med Chem, 2008).

For assay [1], the system named is Rattus norvegicus. The experiment in a line: Hallucinogenic activity in D-lysergic acid N,N-diethylamide-trained Sprague-Dawley rat assessed as disrupted behavior at 0.35 mg/kg, ip after 30 mins by two-lever drug discrimination assay. The class given is functional. Particulars: route intraperitoneal. The method in brief: (§1)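 Male Sprague-Dawley rats (200-220 g at start) trained to discriminate LSD tartrate (186 nmol/kg; 0.08 mg/kg, ip) from saline, FR50 food reinforcement, two levers. Test drug given ip 30 min before an extinction session. A session was scored as disruption if 50 presses on one lever were not completed within 5 min. %D is the percentage of rats disrupted at each dose.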

In assay [2] the test system is Rattus norvegicus. Put plainly: Hallucinogenic activity in D-lysergic acid N,N-diethylamide-trained Sprague-Dawley rat assessed as selection of drug-appropriate lever at 0.35 mg/kg, ip after 30 mins by two-lever drug discrimination assay. The class given is functional. Particulars: route intraperitoneal. An outline of the steps:
(§2)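 Male Sprague-Dawley rats (200-220 g at start) trained to discriminate LSD (0.08 mg/kg ip) from saline, FR50 food-reinforced two-lever task, training to ≥85% accuracy on 8 of 10 sessions. Test drug given ip 30 min before an extinction session, ended at 50 presses on one lever. %SDL is the percentage of rats choosing the drug lever per dose. Treatments randomized.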

The subject of assay [3] is Rattus norvegicus. Put plainly: Hallucinogenic activity in D-lysergic acid N,N-diethylamide-trained Sprague-Dawley rat assessed as selection of drug-appropriate lever at 0.09 mg/kg, ip after 30 mins by two-lever drug discrimination assay. The class given is functional. Particulars: route intraperitoneal. An outline of the steps:
as §2

Assay [4] concerns Rattus norvegicus. Put plainly: Hallucinogenic potency in ip dosed D-lysergic acid N,N-diethylamide-trained Sprague-Dawley rat after 30 mins. The class given is functional. Particulars: 0.5 h.
For assay [5], the system named is Rattus norvegicus. Put plainly: Hallucinogenic activity in D-lysergic acid N,N-diethylamide-trained Sprague-Dawley rat assessed as selection of drug-appropriate lever at 0.17 mg/kg, ip after 30 mins by two-lever drug discrimination assay. Particulars: route intraperitoneal. The class given is functional. The method in brief: as §2
In assay [6] the test system is Rattus norvegicus. The experiment in a line: Hallucinogenic activity in D-lysergic acid N,N-diethylamide-trained Sprague-Dawley rat assessed as disrupted behavior at 0.17 mg/kg, ip after 30 mins by two-lever drug discrimination assay. In kind it is functional. Particulars: route intraperitoneal. An outline of the steps: as §1
Assay [7] has as its system Rattus norvegicus. The experiment in a line: Hallucinogenic activity in D-lysergic acid N,N-diethylamide-trained Sprague-Dawley rat assessed as disrupted behavior at 0.09 mg/kg, ip after 30 mins by two-lever drug discrimination assay. The class given is functional. Particulars: route intraperitoneal. The method in brief: as §1
In assay [8] the target is 5-hydroxytryptamine receptor 2A (Rattus norvegicus) (UniProt P14842). The experiment in a line: Intrinsic activity at rat 5HT2A receptor expressed in mouse NIH3T3 cells assessed as stimulation of inositol phosphate accumulation relative to serotonin. In kind it is functional, cell-based. An outline of the steps: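 NIH-3T3 cells stably expressing rat 5-HT2A receptor (GF-6, 5500 fmol/mg), kept in DMEM with 300 μg/ml G-418. Read-out was stimulated radiolabeled inositol phosphate accumulation. Each plate normalized to water-stimulated wells (0%) and 10 μM serotonin (100%). EC50 and intrinsic activity given as mean (SEM) over n experiments.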
Chain of 5-hydroxytryptamine receptor 2A (Rattus norvegicus) (P14842 whole entry): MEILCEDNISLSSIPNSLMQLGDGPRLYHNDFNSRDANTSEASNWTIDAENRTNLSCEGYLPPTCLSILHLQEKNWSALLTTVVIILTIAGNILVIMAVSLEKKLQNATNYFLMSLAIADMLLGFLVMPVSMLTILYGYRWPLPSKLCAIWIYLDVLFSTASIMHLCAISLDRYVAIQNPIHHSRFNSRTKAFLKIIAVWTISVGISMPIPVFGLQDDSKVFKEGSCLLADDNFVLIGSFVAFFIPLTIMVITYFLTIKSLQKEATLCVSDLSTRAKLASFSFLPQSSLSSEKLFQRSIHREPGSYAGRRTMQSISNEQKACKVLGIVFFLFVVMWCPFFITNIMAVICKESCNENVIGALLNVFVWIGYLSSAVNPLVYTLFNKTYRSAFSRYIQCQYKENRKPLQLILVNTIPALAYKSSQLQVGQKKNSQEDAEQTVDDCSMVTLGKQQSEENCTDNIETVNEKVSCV

Assay [9] concerns the target T1, 5-hydroxytryptamine receptor 2A (Rattus norvegicus, UniProt P14842). The experiment in a line: Agonist activity at rat 5HT2A receptor expressed in mouse NIH3T3 cells assessed as stimulation of inositol phosphate accumulation. In kind it is functional, cell-based. An outline of the steps: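 Read-out was stimulated radiolabeled inositol phosphate accumulation. Each plate normalized to water-stimulated wells (0%) and 10 μM serotonin (100%). EC50 and intrinsic activity given as mean (SEM) over n experiments.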

Assay [10] addresses T1, 5-hydroxytryptamine receptor 2A. The experiment in a line: Displacement of [3H]ketanserin from rat 5HT2A receptor expressed in mouse NIH3T3 cells. The class given is cell-based. An outline of the steps: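 Membranes came from NIH-3T3 cells stably expressing rat 5-HT2A receptor (GF-6, 5500 fmol/mg). Competition used 0.5nM [3H]-ketanserin against increasing test compound concentrations (ca. 10 pM - 10 μM). Curves were fitted to give Ki, reported as mean (SEM) over n experiments.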

For assay [11], the system named is Rattus norvegicus. Put plainly: Hallucinogenic activity in D-lysergic acid N,N-diethylamide-trained Sprague-Dawley rat assessed as selection of drug-appropriate lever at 0.69 mg/kg, ip after 30 mins by two-lever drug discrimination assay. In kind it is functional. Particulars: route intraperitoneal. The method in brief:
as §2

Assay [12] relates to Rattus norvegicus. The experiment in a line: Hallucinogenic activity in D-lysergic acid N,N-diethylamide-trained Sprague-Dawley rat assessed as disrupted behavior at 0.69 mg/kg, ip after 30 mins by two-lever drug discrimination assay. The class given is functional. Particulars: route intraperitoneal. The method in brief:
as §1

The subject of assay [13] is Rattus norvegicus. Put plainly: Hallucinogenic activity in D-lysergic acid N,N-diethylamide-trained Sprague-Dawley rat assessed as selection of drug-appropriate lever at 0.38 mg/kg, ip after 30 mins by two-lever drug discrimination assay. Particulars: route intraperitoneal. In kind it is functional. An outline of the steps:
as §2

Assay [14] deals with Rattus norvegicus. Put plainly: Hallucinogenic activity in D-lysergic acid N,N-diethylamide-trained Sprague-Dawley rat assessed as selection of drug-appropriate lever at 0.25 mg/kg, ip after 30 mins by two-lever drug discrimination assay. The class given is functional. Particulars: route intraperitoneal. The method in brief: as §2
Assay [15] has as its system Rattus norvegicus. The experiment in a line: Hallucinogenic activity in D-lysergic acid N,N-diethylamide-trained Sprague-Dawley rat assessed as selection of drug-appropriate lever at 0.50 mg/kg, ip after 30 mins by two-lever drug discrimination assay. Particulars: dose 0.5 mg/kg; route intraperitoneal. The class given is functional. An outline of the steps:
as §2

Assay [16] relates to Rattus norvegicus. Put plainly: Hallucinogenic activity in D-lysergic acid N,N-diethylamide-trained Sprague-Dawley rat assessed as disrupted behavior at 0.25 mg/kg, ip after 30 mins by two-lever drug discrimination assay. In kind it is functional. Particulars: route intraperitoneal. The method in brief:
as §1

The subject of assay [17] is Rattus norvegicus. The experiment in a line: Hallucinogenic activity in D-lysergic acid N,N-diethylamide-trained Sprague-Dawley rat assessed as disrupted behavior at 0.50 mg/kg, ip after 30 mins by two-lever drug discrimination assay. In kind it is functional. Particulars: dose 0.5 mg/kg; route intraperitoneal. An outline of the steps: as §1
Assay [18] has as its system Rattus norvegicus. Put plainly: Hallucinogenic activity in D-lysergic acid N,N-diethylamide-trained Sprague-Dawley rat assessed as disrupted behavior at 0.38 mg/kg, ip after 30 mins by two-lever drug discrimination assay. The class given is functional. Particulars: route intraperitoneal. An outline of the steps:
as §1

The EC50 is the concentration giving half of the maximal effect. The term Ki denotes a measure of affinity in units of concentration, obtained from inhibition or displacement. Higher therefore signals weaker binding.

T1 sequence (P14842 whole entry): as above

For `CC(N)Cc1c2c(c(Br)c3c1OCC3)OCCC2` (centres undefined), the Activity is 0% in the assay with Rattus norvegicus [1]; 83% with Rattus norvegicus [2]; 33% with Rattus norvegicus [3]; 54% in the assay with Rattus norvegicus [5]; 0% with Rattus norvegicus [6]; 0% with Rattus norvegicus [7]. The same compound came in with an ED50 with Rattus norvegicus [4] of 0.38 µmol/kg. Also, the Intrinsic activity in assay [8] was 86%. Moreover, the EC50 in assay [9] worked out at 19 nM. Moreover, the affinity in assay [10] corresponds to a Ki of 3.6 nM.
Take `CC(N)Cc1c2c(c(Br)c3c1OCCC3)OCCC2` (centres undefined): the Intrinsic activity in assay [8] was found to be 72%. In addition, in assay [9], the EC50 turned out to be 258 nM. Further, the inhibition constant (Ki) in [10] stood at 3.1 nM.
For `CC(N)Cc1c2c(c(Br)c3ccoc13)OCCC2` (centres undefined), in that order: 102%, 13 nM and 1 nM.
As to `CC(N)Cc1c2c(c(Br)c3c1OCC3)OCC2` (centres undefined), in assay [8], the Intrinsic activity was 88%. The compound also displayed a Ki in assay [10] of 1 nM.
Turning to `NCCc1c2c(c(Br)c3c1OCCC3)OCC2`, the Intrinsic activity in assay [8] is 64%. Besides, the EC50 in assay [9] stood at 146 nM. Also, the affinity in assay [10] corresponds to a Ki of 8.4 nM.
Consider `CC(N)Cc1c2c(c(Br)c3c1OCCC3)OCC2` (centres undefined), for which the Activity stood at 0% with Rattus norvegicus [1]; 41% in the assay on Rattus norvegicus [2]; 10% in the assay with Rattus norvegicus [5]; 80% in the assay on Rattus norvegicus [11]; 17% in the assay with Rattus norvegicus [6]; 0% in the assay with Rattus norvegicus [12]. Further, the ED50 with Rattus norvegicus [4] was determined as 1.16 µmol/kg. In addition, the Intrinsic activity in [8] was 74%. Further, in assay [9], the EC50 is 78 nM. In addition, in assay [10], the affinity corresponds to a Ki of 5.3 nM.
As for `NCCc1c2c(c(Br)c3c1OCC3)OCCC2`, the Intrinsic activity in assay [8] amounted to 61%. For the same compound, in assay [9], the half-maximal effective concentration (EC50) was 9.4 nM. In [10], this compound returned an inhibition constant Ki of 11 nM.
On to `NCCc1c2c(c(Br)c3c1OCCC3)OCCC2`, for which the Intrinsic activity in assay [8] turned out to be 61%. For the same compound, the EC50 in assay [9] is 241 nM. In assay [10], the Ki stood at 4.5 nM.
`COc1cc(CC(C)N)c(OC)cc1Br` (centres undefined) [BROLAMFETAMINE]: the Activity is on record as 50% with Rattus norvegicus [13]; 29% with Rattus norvegicus [14]; 89% in the assay on Rattus norvegicus [15]; 46% in the assay with Rattus norvegicus [16]; 36% in the assay on Rattus norvegicus [17]; 40% in the assay on Rattus norvegicus [18]. Also, in assay [8], the Intrinsic activity stood at 73%.
